Activity calls are given as the source filed them. No cut-off for these calls is given here.
Key:
Type in all cases: functional, cell-based
HT-22 [1] = assay: Neuroprotective activity against oxygen glucose deprivation-induced cell death in mouse HT22 cells assessed as increase cell survival at 6.25 to 100 uM by MTT assay
Method in brief: (§1)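 Mouse hippocampal HT-22 cells were split into blank control, OGD model and treated groups. Treated cells were exposed to oxygen glucose deprivation with test compound at 5 concentrations. The reference compound was dosed at 10 times the test-compound level. Viability was read by MTT and compared against the control and model groups. Each assay was run in triplicate.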

HT-22 [2] = assay: Neuroprotective activity against H2O2-induced oxidative stress-mediated cell death in mouse HT22 cells assessed as compound level causing increase cell survival at 1 to 100 uM by MTT assay
HT-22 [3] = assay: Neuroprotective activity against oxygen glucose deprivation-induced cell death in mouse HT22 cells assessed as increase cell survival at 100 uM by MTT assay; method in brief: as §1

CCC/C=C1/Oc2c(ccc(OC)c2OC)C1=O
Activity (HT-22 [1]): Dose-dependent effect

CCC/C=C1/C(=O)Oc2ccc(OC)cc21
Activity (HT-22 [1]): Dose-dependent effect

CCCCC1Oc2cc(OC)ccc2C1=O (stereo unspecified)
Activity (HT-22 [1]): Dose-dependent effect

CCC/C=C1/Oc2ccc(OC(=O)CCC(=O)OC(C)CCOc3no[n+]([O-])c3S(=O)(=O)c3ccccc3)cc2C1=O (stereo unspecified)
Activity (HT-22 [1]): Dose-dependent effect

CCC/C=C1/Oc2ccc(OC(=O)CCC(=O)OCCCCOc3no[n+]([O-])c3S(=O)(=O)c3ccccc3)cc2C1=O
Activity (HT-22 [2]): Active
Activity (HT-22 [1]): Dose-dependent effect

CCC/C=C1/Oc2ccc(OC(=O)CCC(=O)OCCCOc3no[n+]([O-])c3S(=O)(=O)c3ccccc3)cc2C1=O
Activity (HT-22 [2]): Active
Activity (HT-22 [3]): Active
Activity (HT-22 [1]): Dose-dependent effect

CCC/C=C1/Oc2cc(OC)ccc2C1=O
Activity (HT-22 [2]): Active
Activity (HT-22 [1]): Dose-dependent effect

CCC/C=C1/Oc2ccccc2C1=O
Activity (HT-22 [1]): Dose-dependent effect

CCC/C=C1/C(=O)Oc2ccccc21
Activity (HT-22 [1]): Dose-dependent effect

CCC/C=C1/Oc2ccc(OC(=O)CCC(=O)OC/C=C/COc3no[n+]([O-])c3S(=O)(=O)c3ccccc3)cc2C1=O
Activity (HT-22 [1]): Dose-dependent effect

CCCCC1Oc2c(ccc(OC)c2OC)C1=O (stereo unspecified)
Activity (HT-22 [1]): Dose-dependent effect

CCC/C=C1/C(=O)Oc2cc(OC)ccc21
Activity (HT-22 [1]): Dose-dependent effect

Reference: ChEMBL document CHEMBL4184226, “Design and synthesis of novel senkyunolide analogues as neuroprotective agents” (2018)
